Shown are actives, neighbours in structure and some others; about 3.7% of the full set was active somewhere.
Myeloid diff 2: promotes myeloid progenitor differentiation. calls only at 10 µM. ER-HoxA9 myeloid progenitors, lysozyme-GFP differentiation, flow cytometry. 360,000 tested, 1% active;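 active means normalized GFP-positive differentiation at or above the plate's own cutoff, the solvent-only control mean plus 3 SD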;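 further: cells exposed to compound for four days before flow analysis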
MC4R antagonist: antagonists of human melanocortin 4 receptor (MC4R) | P32245 | MC4R-expressing cells, MTII-stimulated cAMP, LANCE TR-FRET | inhibition, % at 6.5 µM | 360,000 tested, 0.48% active;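 active means inhibition above its plate's cutoff, the mean of tested wells on that plate plus 3 SD, cut at about 29% in these data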;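 further: 0% = Melanotan II alone and 100% = Melanotan II plus saturating MCL0020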
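Assay system: human MC4R-expressing U2OS cells; reagent: Melanotan II stimulation of cells; dosing: 6.5 µM single dose; timing: compound 30 min, challenge 1 h, detection 1 h; signal: TR-FRET cAMP assay; replicates: one well per compound, no replicates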
EBI2 block: EBI2 (human) antagonism; P32249; EBI2 beta-arrestin recruitment, luminescence, 7a,25-OHC stimulated; inhibition, % at 5 µM; 360,000 tested, 0.81% active; in the data active means inhibition above about 38%;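 further: enzyme fragment complementation signal reports receptor beta-arrestin coupling in cells; 0% = agonist plus DMSO wells and 100% = wells without agonist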
Target sequence (P32249 whole entry, looked up, the tested form may be a part): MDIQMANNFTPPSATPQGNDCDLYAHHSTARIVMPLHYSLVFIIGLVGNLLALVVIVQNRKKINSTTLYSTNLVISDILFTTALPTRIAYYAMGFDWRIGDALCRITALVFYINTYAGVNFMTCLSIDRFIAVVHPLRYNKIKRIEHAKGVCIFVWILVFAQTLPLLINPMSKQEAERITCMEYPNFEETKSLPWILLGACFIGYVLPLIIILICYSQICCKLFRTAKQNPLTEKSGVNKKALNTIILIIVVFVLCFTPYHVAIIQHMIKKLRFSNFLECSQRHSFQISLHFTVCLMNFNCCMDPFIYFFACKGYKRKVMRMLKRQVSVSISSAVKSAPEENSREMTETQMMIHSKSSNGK
MC4R ag barr: activates human MC4R beta-arrestin recruitment | activation, % at 8.9 µM | U2OS MC4R beta-arrestin complementation, luminescence; percent of melanotan II response, DMSO zero | 360,000 tested, 0.98% active | AID 540308 | P32245;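 active means activation above a per-plate cutoff, the mean activation of sample wells on that plate plus 3 SD, cut at about 8% in these data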
Granule exo inh: lytic granule exocytosis inhibition | TALL-104 LAMP-1 surface exposure, flow cytometry; cells stimulated with thapsigargin and PMA | 360,000 tested, 0.66% active | AID 651702 | inhibition, % at 10 µM;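 active means inhibition above about 55%, limit read from the data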
Myeloid diff: myeloid differentiation induction; 2,300 tested, 2% active; calls only; ER-HoxA9 myeloid progenitors, GFP/Mac1 double-positive flow; shares compounds with Myeloid diff 2;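 active means share of green or green-and-red cells above 9 and 9% in run 1 or 4 and 3% in run 2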
GFP autofluor: compound fluorescence in myeloid differentiation counter-screen; fluorescence response, % (concentration not given with the values); ER-HoxA9 myeloid progenitors, no estrogen, GFP autofluorescence flow cytometry; vehicle wells 0%, positive control 100%; 2,300 tested, 7.4% active; shares compounds with Myeloid diff 2;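 active means over 5% cells positive for green fluorescent reporter, or over 2% positive for both it and APC stain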;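 further: range taken on the double positive population between DMSO and positive control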
An asterisk follows results filed as active; i = inactive; ? = inconclusive; . = no result shown; + = active, no number.

SMILES	Myeloid diff 2	MC4R antagonist	EBI2 block	MC4R ag barr	Granule exo inh	Myeloid diff	GFP autofluor
CC(=O)OCCCCON1C(=O)c2ccccc2C1=O	.	3	3	0	0	i	0
Cc1ccc(/C=C/C(=O)NCc2cccs2)c(C)c1	i	13	39	2	6	.	.
COc1ccc(-n2cc(-c3ccccc3)[n+]3c2CCCCC3)cc1	i	0	-3	-2	0	.	.
CCCN1C(=O)/C(=C/c2ccc(N3CCOCC3)cc2)NC1=S	i	-4	7	-4	2	.	.
CCCCCCN1CCN(C2CN(Cc3cn(Cc4ccc(C)cc4)nn3)S(=O)(=O)C2)CC1 (stereo not given)	i	.	4	.	13	i	0
CCC(=O)Nc1ccc(/C(C)=N\NS(=O)(=O)c2ccc(C)cc2)cc1	+	7	-4	-2	-2	i	0
CCc1ccc(CN2CCC(Oc3cc(C(=O)NC4CC4)ccc3OC)CC2)cc1	i	-2	-11	1	3	.	.
COc1ccc([C@H]2C[C@H](n3cc(COC(=O)c4ccccc4)nn3)[C@@H](O)CN2C(=O)C2CCCCC2)cc1	i	-6	1	-1	2	i	0
COc1ccc([C@H]2N[C@]3(CCCN(Cc4cccn4C)C3=O)[C@H]3C(=O)N(Cc4ccccc4)C(=O)[C@@H]23)cc1	i	1	1	2	4	i	1
Cn1ccc2c(-c3ccc(C(C)(C)C)cc3)cc3c(c21)C1CCC3O1 (stereo not given)	+	.	12	.	3	+	0
CCOC(=O)c1c(S(=O)(=O)NCC2CCN(CCc3cccs3)CC2)c(C)n(C)c1C	i	8	-11	1	-3	.	.
CCn1c(=O)n(CC(=O)N(C)Cc2ccccc2)c(=O)c2ccccc21	+	9	4	2	-1	i	0
COc1ccc(C(=S)N2CCOCC2)cc1OC(=O)c1ccc([N+](=O)[O-])cc1	i	8	-18	1	2	.	.
COc1ccc(C(=O)NCc2ccon2)cc1OC1CCN(C(C)C)CC1	i	-4	6	0	0	.	.
CCc1ccccc1N1CC(C(=O)Nc2cc(C)on2)CC1=O (stereo not given)	i	8	-6	1	2	.	.
CC(=O)Nc1ccc(OCCC[n+]2ccccc2)cc1	i	-1	-1	-2	0	.	.
O=C(c1cc(-c2ccccc2Cl)nc2ccccc12)N1CCN(c2ccccn2)CC1	i	5	4	1	12	i	4
COc1cccc(-c2csc(N3CCN(CC(=O)Nc4ccc5c(c4)OCO5)CC3)n2)c1	i	-4	-2	3	0	i	0
O=C(NCc1ccco1)c1ccc2c(=O)n(-c3ccccc3)c(=O)n(Cc3cccc(F)c3)c2c1	+	8	24	0	4	i	0
O[C@H]1C[C@H](c2ccccc2)N(CC2CCCCC2)C[C@@H]1n1cc(-c2ccc(F)cc2)nn1	i	12	6	2	15	.	.
CS(=O)(=O)N(CC(=O)O)c1cc(C(F)(F)F)ccc1Cl	i	9	7	0	-3	.	.
COc1ccc(S(=O)(=O)N(c2onc(C)c2Cl)S(=O)(=O)c2ccc(OC)cc2)cc1	i	6	-4	1	3	i	0
Cc1ccc(-c2nn3c(C)nnc3s2)cc1NC(=O)CSc1ccc(Cl)cc1	+	14	-3	1	16	+	5
CCOC(=O)c1sc(Nc2ccc(OCC)cc2)nc1C	i	22	7	4	3	.	.
COC(=O)CNC(=O)COc1ccccc1	+	-5	-10	2	-2	i	0
SMILES	Myeloid diff 2	MC4R antagonist	EBI2 block	MC4R ag barr	Granule exo inh	Myeloid diff	GFP autofluor
c1ccc(Nc2cccc(Nc3ccccc3)c2)cc1	i	-5	25	3	44	.	.
CCOC(=O)N1CCN(C(=O)c2ccc3c(c2)NC(=O)/C(=C\c2cccc(C)c2)S3)CC1	?	-2	2	4	12	.	.
CCN(CC)CCOC(=O)c1ccc(N/C=C(/C#N)c2nc(-c3ccc(OC)c(OC)c3)cs2)cc1	i	-10	9	0	64*	i	0
CCOP(=O)(OCC)C(NC(=O)Nc1ccc(C)cc1)C(N)=O (stereo not given)	+	2	8	1	0	i	0
CC1=CC(C)(C)N(C(=O)CCl)c2cc(C)ccc21	i	0	3	-2	0	i	0
NNc1nc2c(F)cccc2s1	i	1	-3	-3	2	.	.
CC(C)c1csc(CN2CCC(N3CCC(C(=O)NCC4CCCO4)CC3)CC2)n1 (stereo not given)	i	2	2	-1	-2	.	.
COc1ccc(C2=NN(C(=O)c3cccs3)C(c3ccccc3OC)C2)cc1OC (stereo not given)	i	-6	32	0	3	.	.
O=C(Cn1cc(COc2ccc(Br)cc2[N+](=O)[O-])nn1)c1ccc(O)cc1	i	-5	17	-2	2	.	.
Cn1c(=O)c2cc(NC(=O)CCc3ccccc3)ccc2n1Cc1cccc(C(F)(F)F)c1	i	-7	6	0	-9	.	.
CC1C(=O)C(C)C(c2ccccc2)N(N=O)C1c1ccccc1 (stereo not given)	i	5	2	1	0	.	.
CC1CCN(CC(=O)Nc2ccccc2C#N)CC1	+	2	13	4	0	i	0
COc1ccc(OCCNC(=O)c2ccc(C)cc2)cc1	i	2	38	0	25	.	.
O=C(O)CCCCCN1C(=O)/C(=C\c2ccncc2)SC1=S	+	10	-3	2	-1	i	0
CS(=O)(=O)N(Cc1ccc(Cl)cc1)c1ccc(C(=O)NCCSc2ccccn2)cc1	+	12	0	2	16	i	4
CCCc1ccc(Oc2cc(NN3CCCCC3)c([N+](=O)[O-])cc2[N+](=O)[O-])cc1	i	5	6	1	-4	.	.
O=C(/C=C/c1ccc(Cl)c(Cl)c1)N1CCc2ccccc21	i	9	21	2	-1	.	.
CCOC(=O)C1=C(C)N(CCCC(=O)O)C(=O)NC1c1ccc(Cl)cc1Cl (stereo not given)	i	4	-7	1	0	.	.
COc1ccc(C)cc1NC(=O)n1ncc2cc(Cl)ccc21	+	-2	4	1	-9	+	0
CCCC(C(=O)NC1CCCC1)N(CC1CCCO1)C(=O)CNS(=O)(=O)c1ccc(F)cc1 (stereo not given)	i	2	-6	2	2	.	.

Bioassay records: PubChem BioAssay, several laboratories
